Most compounds without a hit are left out; they make up all but 6.6% or so of the library.
HER2 expr 66K: Her2 kinase expression inhibition; P04626; SKBR-3 HER2 protein level, AlphaScreen, 18-24 h; stronger effect = lower value; HER2 level % of control, % at 10 µM; 0.69% of 65,000 active; AID 645;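 active means HER2 level under 5% of the carrier-only control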
Target sequence (P04626 whole entry, looked up): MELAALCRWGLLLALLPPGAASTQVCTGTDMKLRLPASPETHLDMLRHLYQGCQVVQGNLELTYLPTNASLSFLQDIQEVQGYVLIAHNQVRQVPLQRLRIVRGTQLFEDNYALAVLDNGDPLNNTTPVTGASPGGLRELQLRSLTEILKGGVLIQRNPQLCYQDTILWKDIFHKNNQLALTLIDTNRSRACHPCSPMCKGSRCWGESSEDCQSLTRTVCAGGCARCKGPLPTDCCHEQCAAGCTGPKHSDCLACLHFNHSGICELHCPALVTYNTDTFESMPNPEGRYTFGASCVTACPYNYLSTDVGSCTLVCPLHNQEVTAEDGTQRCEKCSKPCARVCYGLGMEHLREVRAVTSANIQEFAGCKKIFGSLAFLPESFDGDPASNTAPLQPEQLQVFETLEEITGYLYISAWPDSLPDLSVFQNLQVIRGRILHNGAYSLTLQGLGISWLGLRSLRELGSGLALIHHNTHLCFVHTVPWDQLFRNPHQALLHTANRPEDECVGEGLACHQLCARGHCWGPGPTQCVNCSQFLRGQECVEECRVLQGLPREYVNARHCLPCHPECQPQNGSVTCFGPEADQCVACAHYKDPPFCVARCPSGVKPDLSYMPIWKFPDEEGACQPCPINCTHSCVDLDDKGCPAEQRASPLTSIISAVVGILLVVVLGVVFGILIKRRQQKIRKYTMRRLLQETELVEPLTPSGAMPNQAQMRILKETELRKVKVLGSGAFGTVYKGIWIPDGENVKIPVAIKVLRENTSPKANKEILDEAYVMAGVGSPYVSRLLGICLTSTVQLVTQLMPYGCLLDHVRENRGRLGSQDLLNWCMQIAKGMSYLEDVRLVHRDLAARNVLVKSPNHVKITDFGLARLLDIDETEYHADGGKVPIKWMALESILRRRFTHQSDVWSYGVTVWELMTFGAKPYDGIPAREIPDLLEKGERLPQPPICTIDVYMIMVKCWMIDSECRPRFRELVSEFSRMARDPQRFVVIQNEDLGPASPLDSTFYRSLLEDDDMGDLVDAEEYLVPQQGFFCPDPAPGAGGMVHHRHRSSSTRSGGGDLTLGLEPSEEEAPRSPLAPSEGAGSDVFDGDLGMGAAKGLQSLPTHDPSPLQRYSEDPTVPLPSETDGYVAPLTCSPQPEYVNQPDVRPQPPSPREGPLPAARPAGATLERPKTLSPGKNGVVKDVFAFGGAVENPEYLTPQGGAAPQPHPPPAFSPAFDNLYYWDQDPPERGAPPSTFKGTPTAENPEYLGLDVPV
PostGolgi ctrl: inhibits growth of the yeast control strain. efflux-deficient yeast background strain, growth absorbance A615, 16 h. 5% of 98,000 active. inhibition, % at 10 µM
PostGolgi yeast: growth inhibition of a yeast mutant, post-Golgi transport screen; post-Golgi transport phenotypic cell assay; inhibition, % at 10 µM; 0.9% of 98,000 active; AID 739;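 further: yeast cells grown in 1536-well plates; yeast grown about 18 h at 30C before absorbance read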
tolC growth inh: E. coli tolC mutant growth inhibition | E. coli BW25113 tolC mutant growth, OD615 | growth inhibition, % at 10 µM (by protocol) | 2.2% of 65,000 active | AID 573;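 active means growth inhibition at or above a cutoff equal to the mean over every tested compound plus 3 SD, cut at about 60% in these data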;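 further: growth measured after 20 h incubation at 37 °C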
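Test system: tolC-deleted E. coli BW25113; medium: LB with kanamycin 50 µg/mL; compound: single-point testing at 10 µM; incubation: 20 h compound exposure of bacteria at 37 °C; signal: OD at 615 nm; evaluation: growth inhibition in percent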
E coli WT exp: growth inhibitors of E. coli BW25113 wild type; OD600 absorbance; growth inhibition, % at 100 µM; 0.15% of 98,000 active;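 active means growth inhibition above about 50% at one test dose, limit read from the data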;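 further: growth measured after 20 h incubation at 37 °C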
A number is an active result. Unless noted, no stated cut-off is given here; in the data, active means inhibition above about 30%; inactive means the rest.

Screening CC(=O)C(Sc1nn(C)c(=S)s1)C(=O)Nc1ccccc1 (configuration not stated) returned HER2 expr 66K inactive, PostGolgi ctrl inactive, PostGolgi yeast inactive, tolC growth inh inactive and E coli WT exp inactive.
For O=C(NNC(=O)c1ccco1)c1cccc([N+](=O)[O-])c1 the results were PostGolgi ctrl inactive, PostGolgi yeast inactive and E coli WT exp inactive.
`CCN1N=C(c2ccccc2)Cn2c1nc1ccccc12` gave PostGolgi ctrl 30, PostGolgi yeast inactive and E coli WT exp inactive.
For COC(=O)CCN1CCC(C(N)=O)CC1 the results were HER2 expr 66K inactive, PostGolgi ctrl inactive, PostGolgi yeast inactive, tolC growth inh inactive and E coli WT exp inactive.
Screening COc1cccc(CNn2c(-c3cccc(C)c3)nc3ccccc3c2=O)c1O returned HER2 expr 66K inactive, PostGolgi ctrl 47, PostGolgi yeast inactive, tolC growth inh inactive and E coli WT exp inactive.
`O=C(c1ccco1)N1CCN(c2ncnc3scc(-c4cccs4)c23)CC1` gave HER2 expr 66K inactive, PostGolgi ctrl inactive, PostGolgi yeast inactive, tolC growth inh inactive and E coli WT exp inactive.
`CCN(CC)c1nc2ccccc2nc1-n1nc(C)cc1C` gave PostGolgi ctrl 43, PostGolgi yeast inactive and E coli WT exp inactive.
For COc1nnc(-c2ccc(N3CCCCC3)c(N)c2)c2ccccc12 the results were HER2 expr 66K inactive and tolC growth inh 62.7.
`Nc1cccc(-c2nc3ccccc3s2)c1` gave PostGolgi ctrl 31.0, PostGolgi yeast inactive and E coli WT exp inactive.
For CC1(C)CN(c2ccccc2)N(Cc2ccc(F)cc2)C1=O the results were PostGolgi ctrl inactive, PostGolgi yeast inactive and E coli WT exp inactive.
Screening O=C(OCc1ccccc1Cl)c1cccnc1Cl returned PostGolgi ctrl inactive, PostGolgi yeast inactive and E coli WT exp inactive.
For Cc1cc(S(=O)(=O)Nc2cccc(O)c2)c(C)s1 the results were HER2 expr 66K inactive, PostGolgi ctrl inactive, PostGolgi yeast inactive, tolC growth inh inactive and E coli WT exp inactive.
`Cc1noc2ncnc(Oc3ccc4ccccc4c3)c12` gave PostGolgi ctrl 31, PostGolgi yeast inactive and E coli WT exp inactive.
For Cc1cc(=O)[nH]c(SCC(=O)C23CC4CC(CC(C4)C2)C3)c1C#N the results were HER2 expr 66K inactive, PostGolgi ctrl inactive, PostGolgi yeast inactive, tolC growth inh 70 and E coli WT exp inactive.
`COc1ccccc1C(=O)Oc1ccc(C(C)C)cc1` gave PostGolgi ctrl 39, PostGolgi yeast inactive and E coli WT exp inactive.
`COC(=O)c1[nH]c2ccc(C)cc2c1NS(=O)(=O)c1ccc(F)cc1` gave HER2 expr 66K inactive, PostGolgi ctrl inactive, PostGolgi yeast inactive, tolC growth inh 83 and E coli WT exp inactive.
Screening Cc1[nH]nc(-c2ccc(O)cc2O)c1Oc1ccccc1 returned HER2 expr 66K inactive, PostGolgi ctrl inactive, PostGolgi yeast inactive, tolC growth inh inactive and E coli WT exp inactive.
`CN1/C(=C/C(=O)c2nc(S(C)(=O)=O)ncc2Cl)C(C)(C)c2ccccc21` gave HER2 expr 66K -15, PostGolgi ctrl 60, PostGolgi yeast inactive, tolC growth inh inactive and E coli WT exp inactive.
`CN(c1ccccc1)S(=O)(=O)c1cc(C(=O)N2CCN(c3ccccn3)CC2)ccc1Cl` gave HER2 expr 66K inactive, PostGolgi ctrl inactive, PostGolgi yeast inactive, tolC growth inh inactive and E coli WT exp inactive.
Screening O=C(NCCCc1ccccc1)C1CCN(c2nnc(-n3cccc3)s2)CC1 returned HER2 expr 66K inactive, PostGolgi ctrl 38.5, PostGolgi yeast inactive, tolC growth inh inactive and E coli WT exp inactive.
Screening N#CC(c1nc2ccccc2nc1N1CCCCC1)S(=O)(=O)c1ccc(Cl)cc1 (configuration not stated) returned HER2 expr 66K inactive and tolC growth inh 89.4.
`COc1cccc(C(=O)Nc2nnc(-c3ccc(Cl)cc3)o2)c1` gave HER2 expr 66K inactive and tolC growth inh 100.0.
Cc1onc(-c2ccccc2)c1C(=O)Nc1ccccc1N1CCOCC1 was read as HER2 expr 66K inactive, PostGolgi ctrl inactive, PostGolgi yeast inactive, tolC growth inh inactive and E coli WT exp inactive.
CCN1CCCC1CN=Cc1c(O)n(-c2ccccc2)c(=O)c2ccccc12 (configuration not stated) was read as HER2 expr 66K inactive, PostGolgi ctrl inactive, PostGolgi yeast inactive, tolC growth inh inactive and E coli WT exp inactive.
`O=C(CS(=O)(=O)c1c[nH]c2ccccc12)NC1CCCCC1` gave PostGolgi ctrl inactive, PostGolgi yeast inactive and E coli WT exp inactive.
`Cc1ccc(NC(=O)C2CCN(S(=O)(=O)c3cccc4cccnc34)CC2)nc1` gave HER2 expr 66K inactive, PostGolgi ctrl 32, PostGolgi yeast inactive, tolC growth inh inactive and E coli WT exp inactive.
Screening Cc1ccc(S(=O)(=O)NCCSc2nnnn2-c2cc(C)ccc2C)cc1 returned HER2 expr 66K inactive, PostGolgi ctrl inactive, PostGolgi yeast inactive, tolC growth inh 68.0 and E coli WT exp inactive.
For Cc1sc2ncnc(N3CCN(CCOc4ccc(Cl)cc4)CC3)c2c1C the results were PostGolgi ctrl 35.4, PostGolgi yeast inactive and E coli WT exp inactive.
For CCCCn1c(-c2csc3c2CCC(C)C3)n[nH]c1=S (configuration not stated) the results were PostGolgi ctrl 41.5, PostGolgi yeast inactive and E coli WT exp inactive.
`O=C(CN1CCN(c2ccccc2)CC1)Nc1ccc(Oc2ccccc2)cc1` gave PostGolgi ctrl 42, PostGolgi yeast inactive and E coli WT exp inactive.
O=S(=O)(c1ccc(F)cc1)N1CCN(c2nc(-c3ccc(F)cc3)cs2)CC1 was read as PostGolgi ctrl 36.6, PostGolgi yeast inactive and E coli WT exp inactive.
For CCC(C)N1CC23C=CC(O2)C(C(=O)OCc2ccccc2)C3C1=O (configuration not stated) the results were HER2 expr 66K inactive, PostGolgi ctrl inactive, PostGolgi yeast inactive, tolC growth inh inactive and E coli WT exp inactive.
`O=C(O)c1cc(-c2ccc(Cl)cc2)n[nH]1` gave HER2 expr 66K inactive, PostGolgi ctrl inactive, PostGolgi yeast inactive, tolC growth inh inactive and E coli WT exp inactive.
`CCn1nc(C)c(C(=O)Nc2cc(Oc3ccc(Cl)cc3)cc([N+](=O)[O-])c2)c1C` gave PostGolgi ctrl inactive, PostGolgi yeast inactive and E coli WT exp inactive.
For Cn1c(-c2sc3ccccc3c2Cl)n[nH]c1=S the results were PostGolgi ctrl inactive, PostGolgi yeast inactive and E coli WT exp inactive.

Compound activity as filed in PubChem BioAssay.
